From PubChem BioAssay
Only some compounds are listed: those with a hit (about 12% of all), similar ones and a draw of the others.
CHOP inh: inhibitors of CHOP promoter induction, primary screen, cell-based, unfolded protein response, luciferase reporter | CHO-K1 CHOP-promoter luciferase, tunicamycin-induced, 15-18 h | inhibition, % at 10 µM | 220,000 tested, 3.8% active | AID 2732, 2010;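 active = compounds that reduced the stress-induced luciferase reporter signal by more than about 70% of percent inhibition, limit read from the data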;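 note: 0% = tunicamycin plus vehicle and 100% = wells without tunicamycin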
Dynein transport: inhibitors of GR-EGFP nuclear translocation, primary screen, dynein cargo transport inhibitor project, imaging, high-content, 3617.4 mouse cells | test concentration mostly 20 µM; stimulated with dexamethasone, 1 µM; stronger effect = lower value | z-score, hits read low | 220,000 tested, 0.47% active;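 active = plate z-score of nuclear minus cytoplasmic receptor signal below a set negative limit, without overly bright fluorescence or cell loss, cut at about -3.5 in these data, passing the limit was not always enough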;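 note: z-score of nuclear minus cytoplasmic ring GR-EGFP intensity difference per well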
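Also added: dexamethasone, 1.0 µM final. Medium: tet-free, stripped-serum medium. Detection: fixed, Hoechst-stained cells imaged at 10x for EGFP. Read-out: nuclear-to-cytoplasmic GR-EGFP distribution per well. Times: induction 48 h, compound 1 h, agonist 30 min.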
MT stabilizer: microtubule stabilizers in HeLa cells, primary screen, imaging, high-content imaging; HeLa tubulin immunostaining HCS, 24 h; share of cells brighter than vehicle mean+2SD; % tubulin-high responders, % at 10 µM; 200,000 tested, 0.83% active;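 active = plate Z-score above 3 for both tubulin-high and condensed-nucleus cell shares, with cell loss under 80%, at 10 µM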;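 note: anti alpha tubulin signal scored within the nucleus-defined area of each cell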
L major viab: Leishmania major promastigote growth inhibition, primary screen; AID 1063, 2008; Leishmania major promastigotes, resazurin fluorescence viability; 200,000 tested, 9% active; inhibition, % at 10 µM; in the data active = inhibition above about 50%;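 note: promastigotes grown with compound for 44 hours at 28 °C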
Autophagy HCS: autophagy modulators in MEF cells, primary screen, imaging, high-content, MEF GFP-LC3; MEF GFP-LC3 puncta imaging; test concentration mostly 10 µM; calls only at 10 µM (by protocol); 190,000 tested, 0.98% active;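 active = percentage of spot-positive cells more than 3 SD above its plate mean, without a fluorescence outlier flag or 80% toxicity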;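 note: spot-positive cell cutoff set from DMSO-treated cells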
b-catenin transl: modulators of beta-catenin nuclear translocation, primary screen, imaging, HeLa cells, immunofluorescence, high-content; nuclear translocation activity, % at 5 µM; 190,000 tested, 0.3% active; AID 1665, 2009;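 active = nuclear translocation activity above 50% at 5 µM, with a well cell count of 50 or more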;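 note: per-cell ratio of nuclear to cytoplasmic median beta-catenin stain intensity; plate controls were DMSO negative control for no effect and GSK-3 inhibitor IX positive control for full effect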
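assay system = human HeLa cells, endogenous beta-catenin | times = compound treatment 24 h, 37°C, 5% CO2 | detection = Anti-beta-catenin immunofluorescence on PFA-fixed, Triton-permeabilized cells, DAPI nuclei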
An asterisk follows results filed as active; i = inactive; nt = no result given; + = active, no number.

SMILES	CHOP inh	Dynein transport	MT stabilizer	L major viab	Autophagy HCS	b-catenin transl
COC(=O)c1ccc(COC(=O)CCC(=O)c2cccs2)cc1	-50	1.7	4	-3	i	3
COc1ccc(CSC2=CS(=O)(=O)c3ccccc3N2)cc1	-16	-0.62	1	0	i	-5
CCC(=O)NC(=S)NNC(=O)c1ccc([N+](=O)[O-])cc1	13	0.98	4	97*	i	0
CC(C)(C)NS(=O)(=O)c1ccc2nc(NC(=O)Cc3cccs3)sc2c1	24	-0.3	21	95*	i	0
Cc1cccc(NC(=S)N(CCCN2CCOCC2)C(C)c2cc3ccccc3o2)c1C (stereo not given)	35	-1.1	3	80*	i	nt
O=C(N/N=C/c1ccc(O)cc1)c1nc(-c2ccccc2)n(-c2ccccc2)n1	10	0.29	3	41	i	1
CCOc1ccccc1OCCN1CCC(Cc2ccccc2)CC1	26	-0.66	3	99*	i	0
O=[N+]([O-])c1nn(-c2ccc(Cl)cc2)n(O)c1=NCc1cccnc1	13	-0.83	3	96*	i	-1
COc1cc(OC)cc(C(=O)Nc2c(C)nn(-c3ccccc3)c2C)c1	-4	0.07	13*	-6	i	0
CC(C(=O)NC1CCCC1)N(C(=O)c1snc(C(N)=O)c1N)c1ccc2c(c1)OCCO2 (stereo not given)	5	-0.21	5	12	i	0
Cc1ccc(Cl)cc1NC(=O)N[C@@H](C)C(=O)O	8	-0.11	2	0	i	-2
CC(C)(C)C(=O)Nc1nnc(COc2ccc(Cl)cc2)s1	-2	0.5	nt	nt	nt	0
Cc1nc2ccc(-c3nc4cc(N)ccc4o3)cc2[nH]1	39	0.26	3	53*	i	3
O=C(CSc1nnc(-c2ccccn2)n1Cc1ccccc1)Nc1ccc2c(c1)OCO2	-41	0.1	2	-6	i	-3
COc1cccc(-c2nc(CS(=O)(=O)CC(=O)Nc3cccc(C)c3C)c(C)o2)c1	46	-1.5	4	-4	i	-2
Cc1ccc(C)c(NS(=O)(=O)c2cc(C(=O)NCc3ccco3)ccc2C)c1	9	2.4	3	100*	i	-3
Cc1cc(/C=C2/C(=O)NN(c3ccccc3)C2=O)c(C)n1-c1ccc(O)cc1	21	0.47	2	23	i	0
CCCCSc1nc2c(c(=O)[nH]c(=O)n2C)n1CCc1ccccc1	nt	nt	nt	nt	nt	0
Cc1cccc(S(=O)(=O)NNC(=O)c2sc(C)nc2C)c1	29	-0.18	3	1	i	-1
CCc1ccccc1N(C(C)=O)c1nc(CN=C=S)cs1	0	0.36	2	0	i	-4
O=C(NCCCN1CCOCC1)c1cccc(S(=O)(=O)N2CCc3ccccc3C2)c1	9	-0.46	63*	-2	i	-2
O=C(O)/C(=C\C(=O)c1ccccc1)Nc1ccccc1	-18	0.22	nt	nt	nt	0
CCCCc1nc(SCc2ccc([N+](=O)[O-])cc2)n[nH]1	52	-0.99	3	-3	i	0
CCOC(=O)c1ccc(NC(=S)N(CCCN2CCN(CC)CC2)Cc2cccs2)cc1	27	0.41	5	14	i	1
Cc1nc2c(-c3ccc(F)cc3)c(C)nn2c(C)c1CCC(=O)NC(C)CCc1ccco1 (stereo not given)	1	1.2	1	100*	nt	-2
SMILES	CHOP inh	Dynein transport	MT stabilizer	L major viab	Autophagy HCS	b-catenin transl
CCOC(=O)C1=C(C)C2C3C(=O)N(c4ccc(C)cc4C)C(=O)C3C1(C)C1C(=O)N(c3ccc(C)cc3C)C(=O)C21 (stereo not given)	52	-0.87	2	74*	i	-3
CS(=O)(=O)c1ccc2nc(NC(=O)c3ccc(N4C(=O)CCC4=O)cc3)sc2c1	6	0.53	nt	nt	nt	1
COc1cccc(N2CCN(C(=O)c3[nH]c(C)c(C(C)=O)c3C)CC2)c1	nt	-0.63	29	-1	i	60*
Cc1cccc(N(C(=O)c2snc(C(N)=O)c2N)C(C)C(=O)NCC2CCCO2)c1 (stereo not given)	2	2.4	8	-4	i	0
C/C(=N\S(=O)(=O)c1ccc(C)cc1)N(C)C	-7	0.65	nt	nt	nt	-2
O=C(NC12CC3CC(CC(C3)C1)C2)c1cc([N+](=O)[O-])ccc1N1CCOCC1	-14	-0.93	4	-5	i	-1
Cc1c(NC(=O)CNCc2ccc3c(c2)OCO3)c(=O)n(-c2ccccc2)n1C	10	0.62	nt	nt	nt	1
COc1ccc(C)cc1S(=O)(=O)N(CC(=O)N1CCOCC1)Cc1ccccc1	34	-0.95	9	-1	i	nt
O=C(NC12CC3CC(CC(C3)C1)C2)c1ccc(-c2ccc(Cl)cc2)o1	14	0.084	2	92*	i	1
Cc1ccccc1NS(=O)(=O)c1cc(C(=O)Nc2cccc(N(C)S(C)(=O)=O)c2)ccc1C	6	-0.44	3	97*	i	0
Cc1ccc(-n2c(C)cc(-c3csc(N)n3)c2C)cc1	60	1.6	4	67*	i	3
CCS(=O)(=O)Nc1ccc(C2=NN(C(=S)Nc3ccccc3)C(c3ccco3)C2)cc1 (stereo not given)	-17	-0.0062	22*	13	i	0
N=c1n(CCN2CCCC2)c2ccccc2n1CC(O)c1ccco1 (stereo not given)	-5	0.1	3	-2	i	-4
COc1ccccc1N1CCN(Cc2nc(-c3ccc(F)cc3)oc2C)CC1	56	-0.12	2	16	i	0
Cc1cc(C)n(C(=O)c2c([N+](=O)[O-])cnn2C)n1	18	1.8	3	-4	i	2
O=c1c(Cc2ccccc2)c(O)ccn1Cc1ccco1	5	0.32	2	-7	i	4
COc1ccc(S(=O)(=O)N2CCN(Cc3ccc(Cl)cc3)CC2)cc1	42	-0.37	2	51*	i	0
Cc1ccc(C(=O)Nc2cccc(C(=O)NCc3ccccc3)c2)o1	29	-0.61	4	92*	i	-1
CCC(C)Cn1c(C(C)O)nc2ccccc21 (stereo not given)	10	-0.025	1	-1	i	0
COc1ccc2c(c1)C(=O)[C@H](O)[C@@H](c1ccc(OC)c(Br)c1)O2	0	0.7	3	99*	i	nt
Nc1nnnn1/N=C/C=C/c1ccccc1	-29	-1.1	6	-9	i	-2
O=C(COC(=O)c1ccc(-c2ccc([N+](=O)[O-])cc2)o1)NC(=O)NC1CCCCC1	29	0.7	3	-6	i	0
